Experiment [1] relates to Nucleic Acid. The experiment can be described thus: Binding affinity to human telomeric DNA expressed in Escherichia coli DH5alpha assessed as alkylation of complementary C rich site at 50 to 200 nM after 24 hrs by PAGE analysis. The method in brief:
(§1)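 5'-Texas Red-labelled telomere-containing DNA fragment (insert cloned and propagated in E. coli DH5a, PCR-amplified, purified), alkylated with conjugate at various concentrations in 5 mM sodium phosphate buffer pH 7.0, 10% DMF, room temperature, 24 h. Reaction stopped with calf thymus DNA and heating 95 °C, 5 min. Alkylation sites read by high-resolution denaturing polyacrylamide gel electrophoresis.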

The subject of experiment [2] is Nucleic Acid. Kind of experiment: Binding affinity to human telomeric DNA expressed in Escherichia coli DH5alpha assessed as alkylation of G rich 5^-GGTTAGGGTTA-3^ strand at 50 to 200 nM after 24 hrs by PAGE. Summed up:
as §1

Experiment [3] deals with Nucleic Acid. The experiment can be described thus: Binding affinity to human telomeric DNA expressed in Escherichia coli DH5alpha assessed as alkylation of G and C rich strand at 10 nM after 24 hrs by PAGE analysis. Summed up:
as §1

Molecules are shown by their SMILES. The source made the active and inactive calls. The calls are words filed in the database; no cut-off is given here.

The record followed here is ChEMBL document CHEMBL1156231, “Alkylation of a human telomere sequence by heterotrimeric chlorambucil PI polyamide conjugates” (Bioorg Med Chem, 2010).

Turning to `CN(C)CCCNC(=O)c1nc(NC(=O)c2nc(NC(=O)c3nc(NC(=O)CCNC(=O)CCNC(=O)c4nc(NC(=O)c5nc(NC(=O)c6nc(NC(=O)CCCc7ccc(N(CCCl)CCCl)cc7)cn6C)cn5C)cn4C)cn3C)cn2C)cn1C`, the result in the experiment on Nucleic Acid [1] and in the experiment with Nucleic Acid [3] was Active. The result with Nucleic Acid [2] was inactive.
